Several values for one entry are separate records, joined by “and”; a condition that tells them apart may be missing. Identical values can stand only once. Like-named read-outs stand apart in the source and are kept apart here. Where no end group is shown, it is not given here.
Legend:
[1] = format: in vitro ADME, human; conditions: for original content still present / detected in plasma: after 1 month of storage at −80 °C, P100 plasma; for T90 in days (±SEM) in P100 plasma: 50 nM, T90 extrapolated
Procedure, shortened: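 Cell-free plasma from BD P100 tubes spiked with the training peptide mix, 50 nM each (final). Aliquots stored at 4, −35 or −80 °C for up to 1 month. Sampled before storage and at 1, 7 and 30 days. Each 50 µL sample was acidified-acetonitrile precipitated, sonicated, boiled and centrifuged, then run by UPLC–MS/MS. Content normalised to baseline. T90 extrapolated from first-order decay fits.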

[2] = format: in vitro ADME, human; conditions: whole blood
Procedure, shortened: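 Validation arm: fresh whole blood in EDTA or BD P100 tubes, equilibrated 30 min at 4 °C. Spiked with four peptides not used in training, 10 nM each (final). Aliquots taken at 0–7.5 h and centrifuged 1800g for 10 min. Plasma deproteinised with acidified acetonitrile, then quantified by UPLC–MS/MS MRM. Decay constant taken from the ln-linear slope. T50/T90 derived assuming first-order kinetics, SEM by error propagation.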

[3] = format: in vitro ADME, human; conditions: time frame of 7.5 h, at both 4 and 21 °C, all tubes
Procedure, shortened: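 Fresh donor whole blood, in EDTA, EDTA plus protease-inhibitor cocktail (1:100 final), BD P100 or BD P800 tubes, held 30 min at 4, 21 or 37 °C. Then spiked with peptide mix at 10 nM each (final). Sampled at 0, 2.5, 5 and 7.5 h and centrifuged. Plasma acetonitrile/formic acid precipitated and analysed by amide UPLC–ESI(+)–MS/MS MRM. T0-normalised ln areas fitted first-order (λ). T50/T90 reported ±SEM by error propagation, n = 4.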

[4] = storage at 4 °C, n = 4, up to 1 month
[5] = storage at −35 °C, n = 4, thawed once, up to 1 month
[6] = storage at −80 °C, n = 4, thawed once, up to 1 month
[7] = external validation, P100 tube, 4 °C
[8] = head-to-head comparison, EDTA sampling tube at 4 °C
[9] = head-to-head comparison, P100 sampling tube at 4 °C

SDLPFEH [Q164, SDLPFEH]
original content still present / detected in plasma [1]: more than 95%
T90 in days (±SEM) in P100 plasma [1, 4]: 0.95 (±0.23) days
T90 in days (±SEM) in P100 plasma [1, 5]: 33.8 (±45.91) days
T90 in days (±SEM) in P100 plasma [1, 6]: 96.3 (±136.01) days

SNLVECVFSLFKKCN [Q076]
T90 in days (±SEM) in P100 plasma [1, 4]: 1.24 (±0.03) days
T90 in days (±SEM) in P100 plasma [1, 5]: 20.4 (±13.67) days
T90 in days (±SEM) in P100 plasma [1, 6]: 13.2 (±4.80) days

ESRVSRIILDFLFQRKK [Q055]
T50 [±SEM] [2, 7]: 1.49 [±0.12] h
T90 [±SEM] (time where 90% of the peptide is still present) [2, 7]: 0.23 [±0.02] h
decay constant (λ) [±SEM] [2, 7]: –0.00776 [±0.00064]
T50 [±SEM] [2, 8]: 1.35 [±0.33] h
T90 [±SEM] [2, 8]: 0.21 [±0.05] h
decay constant (λ) [±SEM] [2, 8]: –0.00856 [±0.0021]
T50 [±SEM] [2, 9]: 2.07 [±0.36] ^a h
T90 [±SEM] [2, 9]: 0.31 [±0.05] ^a h
decay constant (λ) [±SEM] [2, 9]: –0.00559 [±0.00098]

SGSLSTFFRLFNRSFTQALGK [Q176]
original content still present / detected in plasma [1]: more than 95%
T90 in days (±SEM) in P100 plasma [1, 4]: 0.48 (±0.02) days
T90 in days (±SEM) in P100 plasma [1, 5]: 16.4 (±6.98) days
T90 in days (±SEM) in P100 plasma [1, 6]: 46.4 (±64.18) days

SIFTLVA [Q184, SIFTLVA]
original content still present / detected in plasma [1]: ~25%
T90 in days (±SEM) in P100 plasma [1, 4]: 2.24 (±0.20) days
T90 in days (±SEM) in P100 plasma [1, 5]: 2.56 (±0.21) days
T90 in days (±SEM) in P100 plasma [1, 6]: 2.6 days and 2.61 (±0.23) days
degradation of the peptide in whole blood [3]: no degradation

ESRLPKIRFDFIFPRKK [Q054]
T50 [±SEM] [2, 7]: 1.87 [±0.17] h
T90 [±SEM] (time where 90% of the peptide is still present) [2, 7]: 0.28 [±0.03] h
decay constant (λ) [±SEM] [2, 7]: –0.00619 [±0.00056]

— PMC7346264 (ACS Omega, 2020)
